ChEMBL document CHEMBL1138485, “Discovery of inducible nitric oxide synthase (iNOS) inhibitor development candidate KD7332, part 1: Identification of a novel, potent, and selective series of quinolinone iNOS dimerization inhibitors that are orally active in rodent pain models” (J Med Chem, 2009)

How the values were obtained:
Type in all cases: cell-based
[1] = target: Nitric oxide synthase, inducible (Homo sapiens, UniProt P35228); experiment: Inhibition of human iNOS expressed in HEK293 cells assessed as NO production by transient transfection assay
In short: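 HEK293 cells grown to ~70% confluence in DMEM/10% FBS with pen/strep. Cells transiently transfected with 10 µg human or murine iNOS plasmid (Fugene 6), 4 h at 37 °C, 10% CO2. Trypsinized, plated at 5 × 10⁵ cells/mL and dosed at once; 1400W 100 µM final as positive control. After 18 h, NO read as DAN fluorescence (10 µg/mL, 20 min RT, then NaOH). EC50 from 3 runs, 10-point curves, n = 8/point.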

Nitric oxide synthase 1 [2] = target: T1, Nitric oxide synthase 1 (Homo sapiens, UniProt P29475); experiment: Inhibition of human nNOS expressed in HEK293 cells assessed as NO production at 10 uM by transient transfection assay relative to BBS-4
In short: (§1)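 HEK293 cells transiently transfected with human eNOS (15 µg plasmid) or nNOS (10 µg plasmid), Fugene 6 at 3:1 µL:µg, 4 h at 37 °C, 10% CO2. Plated at 5 × 10⁵ cells/mL with compound; SEITU 100 µM final as positive control. After 24 h, activated with A23187 (83 nM final, eNOS) or ionomycin (30 µM final, nNOS). After 18 h more, NO read by DAN fluorescence. Inhibition is relative to the maximal inhibition by the control dimerization inhibitor. 3 runs, 10-point curves, n = 3/point.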

[3] = target: T2, Nitric oxide synthase 3 (Homo sapiens) (UniProt P29474); experiment: Inhibition of human eNOS expressed in HEK293 cells assessed as NO production at 100 uM by transient transfection assay relative to BBS-4; in short: as §1
T2 sequence (whole entry): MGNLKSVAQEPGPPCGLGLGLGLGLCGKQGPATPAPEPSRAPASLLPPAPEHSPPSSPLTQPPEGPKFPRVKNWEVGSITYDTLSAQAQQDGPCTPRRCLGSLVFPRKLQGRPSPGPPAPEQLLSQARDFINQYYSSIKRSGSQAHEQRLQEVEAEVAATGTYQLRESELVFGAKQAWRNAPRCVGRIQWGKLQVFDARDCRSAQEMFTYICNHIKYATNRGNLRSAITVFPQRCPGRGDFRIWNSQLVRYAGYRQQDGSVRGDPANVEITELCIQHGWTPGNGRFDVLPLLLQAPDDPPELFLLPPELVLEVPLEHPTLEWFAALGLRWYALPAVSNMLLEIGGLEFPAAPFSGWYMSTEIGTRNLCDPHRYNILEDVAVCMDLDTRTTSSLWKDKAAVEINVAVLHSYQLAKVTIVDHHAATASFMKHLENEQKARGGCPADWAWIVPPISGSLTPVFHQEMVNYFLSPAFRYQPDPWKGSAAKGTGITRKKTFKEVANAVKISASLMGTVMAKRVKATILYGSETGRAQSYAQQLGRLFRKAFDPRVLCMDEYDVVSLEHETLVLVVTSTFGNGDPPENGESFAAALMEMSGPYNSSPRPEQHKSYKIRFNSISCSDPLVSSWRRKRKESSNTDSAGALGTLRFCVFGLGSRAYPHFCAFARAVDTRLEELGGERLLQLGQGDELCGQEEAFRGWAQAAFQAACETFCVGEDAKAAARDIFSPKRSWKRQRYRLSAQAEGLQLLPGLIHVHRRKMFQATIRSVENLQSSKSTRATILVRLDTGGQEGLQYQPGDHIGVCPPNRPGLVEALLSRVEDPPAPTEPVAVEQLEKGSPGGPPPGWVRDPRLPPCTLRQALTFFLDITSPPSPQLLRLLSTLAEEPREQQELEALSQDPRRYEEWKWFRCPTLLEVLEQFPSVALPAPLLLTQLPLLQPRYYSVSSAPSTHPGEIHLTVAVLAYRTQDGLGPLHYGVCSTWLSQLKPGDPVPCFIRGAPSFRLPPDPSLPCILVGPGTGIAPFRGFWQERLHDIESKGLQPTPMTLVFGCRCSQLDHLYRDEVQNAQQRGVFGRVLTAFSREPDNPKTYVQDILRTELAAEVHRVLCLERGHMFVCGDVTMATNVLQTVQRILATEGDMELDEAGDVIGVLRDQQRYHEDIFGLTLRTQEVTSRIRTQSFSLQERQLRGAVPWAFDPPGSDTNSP

Nitric oxide synthase 1 [4] = target: T1, Nitric oxide synthase 1; experiment: Inhibition of human nNOS expressed in HEK293 cells assessed as NO production by transient transfection assay
Nitric oxide synthase 3 = target: T3, Nitric oxide synthase 3 (Homo sapiens, UniProt P29474); experiment: Inhibition of human eNOS expressed in HEK293 cells assessed as NO production by transient transfection assay
T3 sequence (P29474 whole entry): T2 sequence (whole entry)
In short: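 HEK293 cells grown to ~70% confluence in DMEM/10% FBS with pen/strep, transfected with 15 µg human eNOS plasmid plus Fugene 6 (3:1 µL:µg), 4 h at 37 °C, 10% CO2. Cells replated at 5 × 10⁵/mL, compound added at once, 24 h incubation, then A23187 (83 nM final). After 18 h, NO read by DAN fluorescence.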

T1 sequence (P29475 whole entry): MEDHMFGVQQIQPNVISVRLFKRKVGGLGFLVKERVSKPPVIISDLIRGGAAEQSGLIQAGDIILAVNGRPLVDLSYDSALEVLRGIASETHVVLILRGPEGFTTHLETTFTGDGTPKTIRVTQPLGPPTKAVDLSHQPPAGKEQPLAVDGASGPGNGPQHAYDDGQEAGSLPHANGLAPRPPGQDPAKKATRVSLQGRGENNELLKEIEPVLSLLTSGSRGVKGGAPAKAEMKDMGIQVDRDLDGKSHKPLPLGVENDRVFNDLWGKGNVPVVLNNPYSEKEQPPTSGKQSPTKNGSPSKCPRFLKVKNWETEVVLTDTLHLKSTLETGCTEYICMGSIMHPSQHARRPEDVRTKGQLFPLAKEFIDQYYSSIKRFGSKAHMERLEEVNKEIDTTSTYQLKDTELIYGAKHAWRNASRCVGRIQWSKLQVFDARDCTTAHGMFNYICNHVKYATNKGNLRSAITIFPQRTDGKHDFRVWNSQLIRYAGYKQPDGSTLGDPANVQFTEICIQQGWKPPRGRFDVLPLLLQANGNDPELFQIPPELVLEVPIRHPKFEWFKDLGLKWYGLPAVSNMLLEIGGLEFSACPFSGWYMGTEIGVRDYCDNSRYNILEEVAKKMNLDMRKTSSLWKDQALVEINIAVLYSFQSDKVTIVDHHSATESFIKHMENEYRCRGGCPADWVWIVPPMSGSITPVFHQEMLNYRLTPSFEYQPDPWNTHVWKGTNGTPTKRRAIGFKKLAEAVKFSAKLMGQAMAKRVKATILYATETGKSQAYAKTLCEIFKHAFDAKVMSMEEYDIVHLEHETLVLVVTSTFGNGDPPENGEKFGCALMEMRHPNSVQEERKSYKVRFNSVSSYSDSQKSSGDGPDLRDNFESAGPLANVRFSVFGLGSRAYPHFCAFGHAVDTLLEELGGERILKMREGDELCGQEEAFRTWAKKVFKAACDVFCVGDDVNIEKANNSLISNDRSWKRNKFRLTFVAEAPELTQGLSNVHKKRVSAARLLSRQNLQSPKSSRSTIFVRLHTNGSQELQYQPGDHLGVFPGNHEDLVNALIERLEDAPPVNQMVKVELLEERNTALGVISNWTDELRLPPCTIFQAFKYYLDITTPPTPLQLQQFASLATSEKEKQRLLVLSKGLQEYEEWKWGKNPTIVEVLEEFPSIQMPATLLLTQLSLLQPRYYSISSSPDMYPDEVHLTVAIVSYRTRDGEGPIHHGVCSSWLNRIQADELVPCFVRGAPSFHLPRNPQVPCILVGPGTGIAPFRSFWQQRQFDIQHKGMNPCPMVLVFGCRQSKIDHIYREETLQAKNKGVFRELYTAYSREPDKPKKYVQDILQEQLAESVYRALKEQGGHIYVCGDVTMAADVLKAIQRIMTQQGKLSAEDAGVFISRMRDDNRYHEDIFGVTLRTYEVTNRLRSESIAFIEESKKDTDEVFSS
Nitric oxide synthase, inducible, sequence (P35228 whole entry): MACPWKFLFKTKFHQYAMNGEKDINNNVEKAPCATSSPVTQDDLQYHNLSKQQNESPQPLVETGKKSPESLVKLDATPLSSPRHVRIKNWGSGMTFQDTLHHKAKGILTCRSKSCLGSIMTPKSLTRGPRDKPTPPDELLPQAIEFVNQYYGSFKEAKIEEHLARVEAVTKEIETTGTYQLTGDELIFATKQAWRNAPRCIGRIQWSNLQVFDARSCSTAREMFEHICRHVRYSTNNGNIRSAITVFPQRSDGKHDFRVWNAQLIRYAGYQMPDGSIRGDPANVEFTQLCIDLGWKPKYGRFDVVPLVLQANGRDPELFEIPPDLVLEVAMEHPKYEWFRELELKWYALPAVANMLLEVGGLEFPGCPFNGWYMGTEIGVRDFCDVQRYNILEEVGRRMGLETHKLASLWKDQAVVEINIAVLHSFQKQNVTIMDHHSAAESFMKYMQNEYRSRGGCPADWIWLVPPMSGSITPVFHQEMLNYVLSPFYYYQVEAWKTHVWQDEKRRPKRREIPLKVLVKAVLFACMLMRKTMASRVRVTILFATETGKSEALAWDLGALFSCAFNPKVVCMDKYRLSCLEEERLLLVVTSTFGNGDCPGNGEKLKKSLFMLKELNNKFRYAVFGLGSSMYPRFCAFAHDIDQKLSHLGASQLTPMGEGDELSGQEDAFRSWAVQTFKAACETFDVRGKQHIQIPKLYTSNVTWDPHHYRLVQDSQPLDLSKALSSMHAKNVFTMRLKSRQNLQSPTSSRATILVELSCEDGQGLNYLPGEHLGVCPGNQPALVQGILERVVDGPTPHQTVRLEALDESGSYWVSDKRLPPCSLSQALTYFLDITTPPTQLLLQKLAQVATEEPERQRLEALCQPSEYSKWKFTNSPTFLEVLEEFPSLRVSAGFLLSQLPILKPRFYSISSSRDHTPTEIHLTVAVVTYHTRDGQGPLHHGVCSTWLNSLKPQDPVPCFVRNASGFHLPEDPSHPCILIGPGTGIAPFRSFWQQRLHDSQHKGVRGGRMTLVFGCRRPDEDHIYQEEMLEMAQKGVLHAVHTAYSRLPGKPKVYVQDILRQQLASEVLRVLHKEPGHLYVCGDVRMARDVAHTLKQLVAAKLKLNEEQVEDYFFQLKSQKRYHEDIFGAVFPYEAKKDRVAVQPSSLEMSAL

Row | EC50 [1] [µM] | inhibition (Nitric oxide synthase 1 [2]) [%] | inhibition [3] [%] | EC50 (Nitric oxide synthase 1 [4]) [µM] | EC50 (Nitric oxide synthase 3) [µM] | SMILES
1 | 1.3 | < 50 | < 50 | > 10 | > 100 | O=C(c1ccco1)N(Cc1cc(=O)[nH]c2ccccc12)c1ccccc1
2 | 0.5 | < 50 | < 50 | > 10 | > 100 | Cc1ncsc1C(=O)N(Cc1cc(=O)[nH]c2cccc(F)c12)c1cccc(Cl)c1
3 | 0.24 | < 50 | < 50 | > 10 | > 100 | Cc1ncsc1C(=O)N(Cc1cc(=O)[nH]c2c(F)cccc12)c1ccc(Cl)cc1
4 | 0.35 | – | < 50 | 7.9 | > 100 | Cc1ncccc1C(=O)N(Cc1cc(=O)[nH]c2c(F)cccc12)c1cccc(Cl)c1
5 | 0.84 | – | – | – | – | Cc1ncsc1C(=O)N(Cc1cc(=O)oc2c(F)c(F)ccc12)c1cccc(Cl)c1
6 | 0.016 | – | – | 0.5 | 6.8 | Cc1noc(C)c1C(=O)N(Cc1cc(=O)[nH]c2c(F)cccc12)c1cccc(Cl)c1
7 | 0.2 | < 50 | < 50 | > 10 | > 100 | Cc1ncsc1C(=O)N(Cc1cc(=O)[nH]c2c(F)cccc12)c1ccccc1
8 | 0.99 | < 50 | < 50 | > 10 | > 100 | COc1cccc(N(Cc2cc(=O)[nH]c3c(F)cccc23)C(=O)c2scnc2C)c1
9 | 0.42 | – | < 50 | 4.1 | > 100 | Cc1cccnc1C(=O)N(Cc1cc(=O)[nH]c2c(F)cccc12)c1cccc(Cl)c1
10 | 0.089 | – | – | 2.1 | 13 | Cc1cnccc1C(=O)N(Cc1cc(=O)[nH]c2c(F)cccc12)c1cccc(Cl)c1
11 | 1.3 | < 50 | < 50 | > 10 | > 100 | Cc1ncsc1C(=O)N(Cc1cc(=O)[nH]c2c(Cl)cccc12)c1cccc(Cl)c1
12 | 0.049 | – | – | 2.2 | 41 | Cc1ccncc1C(=O)N(Cc1cc(=O)[nH]c2c(F)cccc12)c1cccc(Cl)c1
13 | 0.5 | < 50 | < 50 | > 10 | > 100 | Cc1ncsc1C(=O)N(Cc1cc(=O)[nH]c2ccccc12)c1ccccc1
14 | 1.14 | – | – | – | – | Cc1ncsc1C(=O)N(Cc1cc(=O)[nH]c2c1CCCC2)c1cccc(Cl)c1
15 | 0.17 | < 50 | < 50 | > 10 | > 100 | Cc1ncsc1C(=O)N(Cc1cc(=O)[nH]c2ccccc12)c1cccc(Cl)c1
16 | 0.053 | – | < 50 | – | > 100 | O=C(c1cncs1)N(Cc1cc(=O)[nH]c2c(F)cccc12)c1cccc(Cl)c1
17 | 0.1 | < 50 | < 50 | > 10 | > 100 | Cc1cccc(N(Cc2cc(=O)[nH]c3c(F)cccc23)C(=O)c2scnc2C)c1
18 | 0.3 | < 50 | < 50 | > 10 | > 100 | Cc1ncsc1C(=O)N(Cc1cc(=O)[nH]c2ccc(F)cc12)c1cccc(Cl)c1
19 | 0.2 | < 50 | – | > 10 | 37 | Cc1ncsc1C(=O)N(Cc1cncc2c(F)c(F)ccc12)c1cccc(Cl)c1
20 | 0.77 | – | < 50 | 10.3 | > 100 | O=C(C1CCCC1)N(Cc1cc(=O)[nH]c2c(F)cccc12)c1cccc(Cl)c1
21 | 13 | < 50 | < 50 | > 10 | > 100 | Cc1ncsc1C(=O)N(Cc1cc(=O)[nH]c2c(F)cccc12)c1ccccc1Cl
22 | 0.76 | – | – | – | – | Cc1ncsc1C(=O)N(Cc1cncc2c(F)cccc12)c1cccc(Cl)c1
23 | 2 | – | – | – | – | Cc1ncsc1C(=O)N(Cc1cc(=O)oc2c(F)cccc12)c1cccc(Cl)c1
24 | 0.062 | – | – | – | 15 | Cc1ncsc1C(=O)N(Cc1cc(=O)[nH]c2c(F)cccc12)c1cccc(F)c1
25 | 1.1 | < 50 | < 50 | > 10 | > 100 | O=C(c1ccco1)N(Cc1cc(=O)[nH]c2c(F)cccc12)c1ccccc1
26 | 0.053 | – | – | 3.4 | 33 | Cc1ncsc1C(=O)N(Cc1cc(=O)[nH]c2cc(F)ccc12)c1cccc(Cl)c1
27 | 0.056 | 2.7 | < 50 | 2.7 | > 100 | Cc1ncsc1C(=O)N(Cc1cc(=O)[nH]c2c(F)cccc12)c1cccc(C#N)c1
